Source: ChEMBL document CHEMBL1641390, “Structure and cytotoxicity of diterpenoids from Isodon eriocalyx” (J Nat Prod, 2010)

Experiments:
Assay type in all cases: functional, cell-based
[1] = system: HT-29; experiment: Cytotoxicity against human HT-29 cells after 72 hrs by sulforhodamine B assay; details: HT-29, 72 h
Summary of the method: (§1)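 Cells plated 24 h, then exposed to five concentrations in duplicate for 72 h at 37 °C, 5% CO2. Saline vehicle control. TCA-fixed, SRB-stained, dye solubilized in 10 mM Tris, A510 read. Inhibition relative to control, expressed as IC50.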

[2] = system: Bel-7402; experiment: Cytotoxicity against human Bel7402 cells after 72 hrs by sulforhodamine B assay; details: Bel-7402, 72 h
Summary of the method: as §1, with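 “HT-29 and SK-OV-3 (ATCC) grown in McCoy's 5a, BEL-7402 (Shanghai Cell Bank) in RPMI 1640, all with 10% FBS. Cells” for “Cells”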

[3] = system: SK-OV-3; experiment: Cytotoxicity against human SKOV3 cells after 72 hrs by sulforhodamine B assay; details: SK-OV-3, 72 h
Summary of the method: as §1, with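 “HT-29 and SK-OV-3 (ATCC) grown in McCoy's 5a, BEL-7402 (Shanghai Cell Bank) in RPMI 1640, all with 10% FBS. Cells” for “Cells”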

SMILES	IC50 [1]	IC50 [2]	IC50 [3]
C=C(C=O)[C@@H]1CC[C@@H]2[C@@H](C1)C(=O)[C@@H](O)[C@@H]1[C@](C)(COC(C)=O)CC[C@H](O)[C@@]21C [ERIOCASIN D]	> 10 µM	> 10 µM	5.7 µM
C=C1C(=O)[C@@]23C[C@H]1C[C@H]1O[C@H](O)[C@@H]4[C@](C)(COC(C)=O)CC[C@@H](OC2=O)[C@@]4(CO)[C@H]13 [MAOESIN A]	> 10 µM	> 10 µM	> 10 µM
C=C1C(=O)[C@]23C[C@H]1CC[C@H]2[C@@]12CO[C@@]3(O)[C@@H](O)[C@@H]1C(C)(C)CC[C@@H]2OC(C)=O [EFFUSANIN B]	4.1 µM	7.3 µM	2.1 µM
C=C(C=O)[C@@H]1CC[C@@H]2[C@@H](C1)C(=O)[C@@H](O)[C@@H]1C(C)(C)[C@H](O)CC[C@@]21C	8.1 µM	> 10 µM	7.3 µM
C=C1[C@H]2C[C@@H](O)C3(C(=O)C[C@@H]4[C@](C)(COC(C)=O)CCC[C@@]4(C)[C@@H]3C2)[C@@H]1O [ERIOCATISIN A]	> 10 µM	> 10 µM	> 10 µM
C=C1C(=O)[C@]23C[C@H]1CC[C@H]2[C@@]12CO[C@@]3(O)[C@@H](OC(C)=O)[C@@H]1[C@@](C)(COC(C)=O)CC[C@H]2OC(C)=O [MAOECRYSTAL R]	2.4 µM	4 µM	3 µM
C=C(C=O)[C@@H]1CC[C@@H]2[C@@H](C1)C(=O)[C@@H](O)[C@@H]1[C@](C)(COC(C)=O)[C@@H](OC(C)=O)C[C@H](O)[C@@]21C	> 10 µM	> 10 µM	5.1 µM
C=C1C(=O)[C@@]23[C@@H]4C[C@@H]5C(C)(C)CC[C@H](O)[C@@]5(C(OC)O4)[C@@H]2CC[C@@H]1[C@H]3O (stereo partly drawn) [KAMEBACETAL A]	9.8 µM	> 10 µM	4.7 µM
C=C1C(=O)[C@]23C[C@H]1CC[C@H]2[C@@]12CO[C@]3(O)[C@@H](O)[C@@H]1[C@](C)(COC(C)=O)CC[C@@H]2OC(C)=O [EFFUSANIN D]	5.9 µM	> 10 µM	9.1 µM
CC(=O)OC[C@]1(C)C(OC(C)=O)CC[C@]23CO[C@@](O)(C[C@@H]21)[C@]12C(=O)C4(CCC45C(=O)[C@]46[C@H](O)[C@H]5CC[C@H]4[C@]45CCC(OC(C)=O)[C@@](C)(COC(C)=O)[C@H]4C[C@]6(O)OC5)[C@H](CC[C@@H]31)[C@H]2O (stereo partly drawn) [MAOECRYSTAL M]	> 10 µM	6 µM	7 µM
C=C1C(=O)[C@]23C[C@H]1CC[C@H]2[C@]12CCC[C@@](C)(COC(C)=O)[C@H]1[C@H](O)[C@]3(O)OC2 [LONGIKAURIN C]	2.1 µM	2.9 µM	3.3 µM
C=C1C(=O)[C@]23C[C@H]1C=C[C@H]2[C@]12CC[C@H](OC(C)=O)[C@@](C)(COC(C)=O)[C@H]1[C@H](O)[C@]3(O)OC2 [MAOESIN D]	7.3 µM	> 10 µM	> 10 µM
C=C(C=O)[C@@H]1CC[C@@H]2[C@@H](C1)C(=O)[C@@H](O)[C@@H]1[C@](C)(COC(C)=O)[C@@H](O)CC[C@]12C [ERIOCASIN C]	> 10 µM	> 10 µM	> 10 µM
C=C(CO)[C@@H]1C[C@@H](OC(C)=O)[C@@H]2[C@@H](C1)C(=O)[C@@H](O)[C@@H]1C(C)(C)CCC[C@@]21C [ERIOCASIN E]	> 10 µM	> 10 µM	> 10 µM
C=C1C(=O)[C@@]23C[C@H]1C[C@H]1OC(O)[C@@H]4[C@](C)(COC(C)=O)[C@H](OC(C)=O)C[C@@H](OC2=O)[C@@]4(CO)[C@H]13 (stereo partly drawn)	> 10 µM	> 10 µM	> 10 µM
C=C1C(=O)[C@@]23[C@H](O)C[C@@H]4C(C)(C)CC[C@H](O)[C@@]4(COC(C)=O)[C@@H]2CC[C@@H]1[C@H]3O [HENRYIN]	6 µM	> 10 µM	5.9 µM
C=C1C(=O)[C@]23C[C@H]1CC[C@H]2[C@]12CC[C@H](OC(C)=O)[C@@](C)(COC(C)=O)[C@H]1[C@H](O)[C@]3(O)OC2 [MAOECRYSTAL J]	4.2 µM	> 10 µM	9.8 µM
C=C(C=O)[C@@H]1CCC2=C(C1)C(=O)[C@@H](O)[C@@H]1C(C)(C)[C@H](O)CC[C@@]21C [ERIOCASIN B]	> 10 µM	> 10 µM	> 10 µM
C=C1C(O)[C@]23C[C@H]1CC[C@H]2[C@@]1(C)[C@H]([C@H](OC(C)=O)C3=O)[C@](C)(COC(C)=O)CC[C@@H]1O (stereo partly drawn) [MAOESIN E]	> 10 µM	> 10 µM	> 10 µM
C=C1C(=O)[C@]23C[C@H]1C[C@@H](O)[C@H]2[C@]12CC[C@H](OC(C)=O)[C@@](C)(COC(C)=O)[C@H]1[C@H](O)[C@]3(O)OC2 [MAOESIN C]	> 10 µM	> 10 µM	> 10 µM
COc1cccc2c1C(=O)c1c(O)c3c(c(O)c1C2=O)C[C@@](O)(C(=O)CO)C[C@@H]3O[C@H]1C[C@H](N)[C@H](O)[C@H](C)O1 [DOXORUBICIN]		0.067 µM	0.17 µM
C=C(C=O)[C@@H]1CC[C@@H]2[C@@H](C1)C(=O)[C@@H](O)[C@@H]1[C@](C)(COC(C)=O)[C@@H](OC(C)=O)CC[C@]12C	> 10 µM	> 10 µM	> 10 µM
C=C1C(OC(C)=O)[C@]23C[C@H]1CC[C@H]2[C@@]1(CC[C@H](OC(C)=O)[C@@](C)(COC(C)=O)[C@H]1C=O)COC3=O (stereo partly drawn) [MAOESIN F]	> 10 µM	> 10 µM	> 10 µM
